From article PMC3172365 (Biochemistry, 2011) come the findings set out here.

The target of this test is T1, E. coli MutL (Escherichia coli, UniProt P23367).
T1 sequence (P23367 1-615): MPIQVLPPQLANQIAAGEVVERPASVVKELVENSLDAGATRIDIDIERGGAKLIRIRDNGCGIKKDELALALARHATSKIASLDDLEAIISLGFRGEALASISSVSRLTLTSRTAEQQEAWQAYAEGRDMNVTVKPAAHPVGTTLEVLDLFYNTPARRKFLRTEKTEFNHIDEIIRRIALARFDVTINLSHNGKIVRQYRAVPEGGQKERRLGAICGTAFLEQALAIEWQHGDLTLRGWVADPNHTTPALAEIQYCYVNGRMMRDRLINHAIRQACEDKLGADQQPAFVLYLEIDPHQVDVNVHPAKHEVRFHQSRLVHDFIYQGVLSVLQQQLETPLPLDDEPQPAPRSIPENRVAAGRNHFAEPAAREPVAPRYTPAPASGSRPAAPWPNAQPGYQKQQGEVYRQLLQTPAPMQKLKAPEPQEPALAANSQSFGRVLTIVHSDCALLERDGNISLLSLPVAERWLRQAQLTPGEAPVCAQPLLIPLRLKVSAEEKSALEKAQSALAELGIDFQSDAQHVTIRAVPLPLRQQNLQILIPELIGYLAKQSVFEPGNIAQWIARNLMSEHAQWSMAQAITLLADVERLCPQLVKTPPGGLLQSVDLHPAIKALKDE
The experiment in a line: analytical sedimentation velocity titration. Format: binding. The method in brief: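 Sedimentation velocity at 42,000 rpm and 25°C with purified MutL dialyzed into Buffer M (50 mM potassium phosphate pH 7.4, 50 mM KCl, 0.1 mM EDTA, 1 mM 2-mercaptoethanol) and filtered. Loading was 0.25–3.94 µM monomer, alone or with 1 mM MgCl2 + 35 µM AMPPNP (scanned 230/280 nm), or 1.75 µM dimer with varied AMPPNP (scanned 292 nm). Scans every 2.5 min gave c(s) distributions and weight-average s20,w.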

The Kd is a measure of binding affinity in units of concentration. Higher therefore signals lower affinity. As for `Nc1ncnc2c1ncn2[C@@H]1O[C@H](COP(=O)(O)OP(=O)(O)NP(=O)(O)O)[C@@H](O)[C@H]1O` [AMPPNP], the Kd was 25.6 µM.
